Calls of active or inactive are those of the source. No cut-off for these calls is given here. Where only a bound is given, the exact number is not on record here.

The source of these data is ChEMBL document CHEMBL1142114, “Kaurane diterpenoids from Isodon excisus inhibit LPS-induced NF-kappaB activation and NO production in macrophage RAW264.7 cells” (J Nat Prod, 2007).

Assay type in all cases: functional, cell-based
The test system of experiment [1] is RAW264.7. Description: Inhibition of NO production in LPS-stimulated RAW264.7 cells after 24 hrs. The following applies: Mus musculus, RAW264.7, 24 h. The procedure, abridged:
(§1)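 RAW264.7 cells (1 × 10^5/well) were stimulated with LPS 1 µg/mL for 24 h with or without compound (0.1, 0.3, 1, 3, 10 µM). Nitrite in the culture supernatant was measured with Griess reagent. The remaining cells were checked for viability by MTT. IC50 is relative to vehicle control, mean ± SD of three separate experiments.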

For experiment [2], the system named is RAW264.7. Description: Inhibition of NF-kappaB activation in LPS-stimulated RAW264.7 cells after 24 hrs. The note with it: Mus musculus, RAW264.7, 24 h. The procedure, abridged:
(§2)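 RAW264.7 cells transfected with a reporter plasmid carrying eight kappaB elements driving secreted alkaline phosphatase, seeded 5 × 10^4 cells/well. After 3 h at 37 °C, cells were given compound (0.1–10 µM) plus LPS 1 µg/mL for 24 h. SEAP activity was read at 405 nm with p-nitrophenyl phosphate substrate in diethanolamine/MgCl2/L-homoarginine buffer. IC50 is relative to vehicle control, mean ± SD of three experiments.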

Experiment [3] deals with RAW264.7. Description: Inhibition of NF-kappaB activation in LPS-stimulated RAW264.7 cells at 10 uM after 24 hrs. The following applies: Mus musculus. The procedure, abridged: as §2
Experiment [4] has as its system RAW264.7. Description: Inhibition of NO production in LPS-stimulated RAW264.7 cells at 10 uM after 24 hrs. The following applies: Mus musculus. The procedure, abridged: as §1

Broadly, the IC50 is the concentration that gives 50% inhibition. As to `C=C1C(=O)[C@@]23CC[C@H]4[C@@](C)(CCC(=O)[C@@]4(C)COC(C)=O)[C@@H]2[C@@H](O)C[C@@H]1C3` [EXCISUSIN E], the IC50 with RAW264.7 [1] is 1.36 µM; in the experiment with RAW264.7 [2], 1.02 µM.
`N=C(N)NN` [PIMAGEDINE] displayed an IC50 with RAW264.7 [1] of 32.2 µM.
Turning to `C=C1C(=O)[C@@]23CC[C@@H]4C(C)(C)[C@@H](OC(C)=O)C[C@H](O)[C@@]4(C)[C@@H]2[C@@H](OC(C)=O)C[C@@H]1C3` [INFLEXARABDONIN G], the concentration for half-maximal inhibition (IC50) in the experiment with RAW264.7 [1] came out at 0.48 µM; in the experiment on RAW264.7 [2], 0.24 µM.
With `C=C1C(=O)[C@]23C[C@H]1C[C@H](O)[C@H]2[C@@]1(C)[C@H]([C@@H](O)C3)C(C)(C)[C@@H](OC(C)=O)C[C@@H]1O` [INFLEXANIN B], the figures for the IC50 in the experiment on RAW264.7 [1] and in the experiment with RAW264.7 [2] were 2.52 µM and 1.82 µM, respectively.
With `C=C1C(=O)[C@@]23CC[C@@H]4[C@](C)(CO)[C@@H](OC(C)=O)CC[C@@]4(C)[C@@H]2[C@@H](O)C[C@@H]1C3` [EXCISUSIN A], the values for the IC50 in the experiment with RAW264.7 [1] and in the experiment on RAW264.7 [2] were 0.67 µM and 0.9 µM, respectively.
On the same counts, the results for `C=C1C(=O)[C@]23C[C@H]1C[C@H](OC(C)=O)[C@H]2[C@@]1(C)[C@H]([C@@H](O)C3)C(C)(C)[C@@H](OC(C)=O)C[C@@H]1O` [INFLEXINOL] are 0.94 µM and 0.44 µM.
In the case of `C=C1C(=O)O[C@@H]2C3O[C@]3(C)CC/C=C(\C)CC[C@@H]12` (stereo not given in full), it took 1.15 µM to reach half-maximal inhibition in the experiment with RAW264.7 [2] (IC50).
Turning to `C=C1C(=O)[C@@]23CC[C@@H]4C(C)(C)[C@@H](OC(C)=O)C[C@H](O)[C@@]4(C)[C@@H]2[C@@H](O)C[C@@H]1C3` [EXCISUSIN B], the IC50 was 0.56 µM with RAW264.7 [1] and 0.26 µM in the experiment on RAW264.7 [2].
As to `C=C1C(=O)[C@]23C[C@H]1C[C@H](O)[C@H]2[C@]1(C)CC[C@H](OC(C)=O)C(C)(C)[C@H]1[C@@H](O)C3` [INFLEXANIN A], the IC50 turned out to be 0.63 µM in the experiment with RAW264.7 [1] and 0.4 µM in the experiment with RAW264.7 [2].
`C=C1C(=O)[C@]23C[C@H]1C[C@H](OC(C)=O)[C@H]2[C@@]1(C)[C@H]([C@@H](O)C3)C(C)(C)[C@@H](O)C[C@@H]1O` [EXCISUSIN D]: the IC50 in the experiment with RAW264.7 [1] came to 2.89 µM; in the experiment with RAW264.7 [2] it was 3.21 µM.
Take `C=C1[C@@H]2C[C@H](OC(C)=O)[C@@H]3[C@](C2)(C[C@H](O)[C@@H]2C(C)(C)[C@@H](OC(C)=O)C[C@H](O)[C@]23C)[C@@H]1O` [INFLEXARABDONIN A]: the result in the experiment with RAW264.7 [3] and with RAW264.7 [4] was inactive. Moreover, the IC50 in the experiment on RAW264.7 [1] and in the experiment with RAW264.7 [2] was over 10 µM in each case.
Regarding `C=C1[C@@H]2C[C@H](O)[C@H]3[C@]4(C)CC[C@@H](O)[C@@](C)(COC(C)=O)[C@H]4CC[C@]3(C2)[C@@H]1O` [EXCISUSIN C], the outcome with RAW264.7 [3] and in the experiment on RAW264.7 [4] was inactive. The half-maximal inhibitory concentration (IC50) in the experiment on RAW264.7 [1] and in the experiment on RAW264.7 [2] was over 10 µM throughout.
Consider `C=C1C(=O)[C@]23C[C@H]1C[C@H](O)[C@H]2[C@]1(C)CCC(=O)C(C)(C)[C@H]1[C@@H](O)C3` [INFLEXARABDONIN I], for which the IC50 with RAW264.7 [1] worked out at 1.24 µM; with RAW264.7 [2] it was 1.15 µM.
On to `C=C1C(=O)[C@@]23CC(=O)[C@@H]4C(C)(C)[C@@H](OC(C)=O)C[C@H](O)[C@@]4(C)[C@@H]2[C@@H](OC(C)=O)C[C@@H]1C3` [INFLEXIN], for which the figures for the IC50 with RAW264.7 [1] and with RAW264.7 [2] were 0.69 µM and 0.23 µM, respectively.
